The values below come from ChEMBL document CHEMBL1129931, “Structure-activity studies on 2-methyl-3-(2(S)-pyrrolidinylmethoxy) pyridine (ABT-089): an orally bioavailable 3-pyridyl ether nicotinic acetylcholine receptor ligand with cognition-enhancing properties” (J Med Chem, 1997).

Structures are written as SMILES. The source made the active and inactive calls. The calls are words filed in the database; no cut-off is given here.

The subject of data set [1] is IMR-32. The data set is described as follows: Concentration required to elicit ganglionic receptors measured using [86Rb+] flux functional assay in a human neuroblastoma-derived IMR-32 cell line. The class given is cell-based. The method, boiled down: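 Ganglionic-type (α3-containing) receptor function assessed as 86Rb+ flux in human neuroblastoma IMR-32 cells; EC50 reported as mean ± SEM, n = 3–5.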

Data set [2] can be described thus: Oral bioavailability in dog. The class given is ADME, organism-based, Canis lupus familiaris. The following applies: in vivo. The gist of the method:
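Fasted beagle dogs (n = 3–6) received 500 nmol/kg by oral gavage or slow iv bolus. Jugular plasma was sampled over 8 h, and parent drug was measured by reverse-phase HPLC. Bioavailability is reported as mean ± SEM.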

A short description of data set [3]: Half-life was measured in (in vitro) dog liver slice experiments following intravenous administration to dogs. As to conditions: in vivo. Type of data set: ADME, organism-based, Canis lupus familiaris. The method, boiled down:
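Beagle dogs were fasted overnight, with water available. They received 500 nmol/kg as a slow iv bolus into the saphenous vein. Jugular blood was sampled over 8 h, and plasma parent drug was measured by reverse-phase HPLC (electrochemical or derivatization/fluorescence detection).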

Data set [4] can be described thus: Half-life was measured in (in vitro) dog liver slice experiments. Type of data set: ADME, Canis lupus familiaris. As to conditions: dog liver slices. The method, boiled down: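 Compounds at a final 12 μg/mL were incubated with dog liver slices at 37 °C for times up to 24 h. Medium was removed and frozen, then parent compound was quantified by HPLC. Half-life and % remaining at 24 h were reported.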

The subject of data set [5] is IMR-32. The data set is described as follows: The maximal efficacy relative to 100 uM nicotine. The class given is functional, Homo sapiens.
For data set [6], the target named is Neuronal acetylcholine receptor subunit alpha-7 (Homo sapiens, UniProt P36544). The data set is described as follows: Bindind affinity value obtained by measuring the displacement of radioligand [125I]alpha-bungarotoxin from K-28 cells stably express human Nicotinic acetylcholine receptor alpha7. The class given is cell-based.
Chain of Neuronal acetylcholine receptor subunit alpha-7 (P36544 whole entry): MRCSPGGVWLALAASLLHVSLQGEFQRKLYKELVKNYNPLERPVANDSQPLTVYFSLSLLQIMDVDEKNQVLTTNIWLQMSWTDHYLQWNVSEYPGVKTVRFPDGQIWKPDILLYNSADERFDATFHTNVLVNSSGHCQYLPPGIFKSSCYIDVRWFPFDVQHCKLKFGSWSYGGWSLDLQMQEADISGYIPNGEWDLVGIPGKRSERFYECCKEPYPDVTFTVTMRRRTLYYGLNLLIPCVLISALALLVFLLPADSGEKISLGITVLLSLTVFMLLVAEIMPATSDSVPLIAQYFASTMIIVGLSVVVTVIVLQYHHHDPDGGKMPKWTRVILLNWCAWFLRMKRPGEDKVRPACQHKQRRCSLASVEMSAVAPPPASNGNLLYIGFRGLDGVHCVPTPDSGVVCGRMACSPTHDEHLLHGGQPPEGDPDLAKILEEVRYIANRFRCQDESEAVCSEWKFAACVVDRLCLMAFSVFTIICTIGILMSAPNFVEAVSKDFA
Data set [7] has as its target Neuronal acetylcholine receptor. The data set is described as follows: Binding affinity value obtained by measuring the displacement of radioligand [3H](-)-cytisine from whole rat brain Nicotinic acetylcholine receptor.
Data set [8] has the same target. The data set is described as follows: Binding affinity value obtained by measuring the displacement of radioligand [3H](-)-cytisine from a preparation of whole rat brain.
Data set [9] deals with Mus musculus. The data set is described as follows: Minimum dose of the drug (intraperitoneal) required that elicited a statistically significant response in mouse inhibitory avoidance assay. The class given is functional. The method, boiled down:
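Mice were dosed ip 15 min before training in a dark-light chamber, where entering the dark side was paired with a mild foot shock. The index of memory was latency to enter the dark chamber in a later test session.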

Data set [10] concerns Mus musculus. The data set is described as follows: Minimum dose of the drug (intraperitoneal) required for elicited a statistically significant response in hypothermia assay. Type of data set: functional. The method, boiled down:
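Body temperature was taken by rectal probe inserted 3 cm, about 20 min after ip injection. The same mice had just completed a 15-min open-field activity session.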

Data set [11] concerns Mus musculus. The data set is described as follows: Minimum dose of the drug (intraperitoneal) required for elicited a statistically significant response in seizure assay. Type of data set: functional.
For data set [12], the system named is Mus musculus. The data set is described as follows: Minimum dose of the drug (intraperitoneal) required elicited a statistically significant response in locomotor activity assay; No significant effect at (0.0062-6.2) dose range. The class given is functional, organism-based.

As a reminder, the EC50 is the concentration at which the effect is half-maximal. Low values mean a more potent agent, high ones a less potent agent. Broadly, the bioavailability is dose-corrected exposure relative to a reference, in per cent. Higher therefore signals good availability. Broadly, the half-life is the time in which the quantity being followed falls by half. High values mean slow loss, low ones fast loss. The Ki is a measure of affinity in units of concentration, obtained from inhibition or displacement. A low value points to a stronger hold on the target. With `Cc1ncccc1OC[C@H]1CCCN1`, it took 50 µM to reach a half-maximal effect in data set [1] (EC50). In addition, the bioavailability in [2] amounted to 66%. Further, the results for the half-life in [3] and in data set [4] were 1.4 h and greater than 24 h, respectively. In addition, the Max in data set [5] is 11%. In addition, in data set [6], the inhibitory constant (Ki) is greater than 10 µM.
`Cc1ncccc1OC[C@H]1CCCN1C` yielded a bioavailability in [2] of 4.9%. The half-life in [3] is 0.61 h; in data set [4] it was 8.5 h. The Ki in data set [6] was greater than 10 µM; in [7], 3 µM.
`CN1CCC[C@H]1COc1cccnc1` came in with an EC50 in [1] of 63 µM. In addition, the Ki turned out to be 0.00028 µM in [8] and 1.53 µM in data set [6]. In data set [5], this compound gave a Max of 100%.
In turn, `Cc1ncccc1OC[C@@H]1CCCN1C` had an EC50 in data set [1] of 25 µM. The bioavailability in data set [2] was found to be 5.8%. Also, the half-life in data set [3] is 0.31 h; in [4] it was 9 h. The compound further had a Max in data set [5] of 29%. The compound also returned a Ki in data set [6] greater than 10 µM.
Regarding `Cc1cc([C@@H]2CCCN2C)on1` [ABT-418], the response in data set [1] was half-maximal at 64 µM (EC50). This compound gave a bioavailability in [2] of 1.2%. For the same compound, the EDmin in data set [9] stood at 0.062 µM/kg; in data set [10] it was 19 µM/kg; in [11], 62 µM/kg. The half-life in [3] was 0.21 h; in data set [4], 3 h. This compound also had a Max in [5] of 85%. Besides, in data set [6], the Ki worked out at 4.05 µM.
`CN1CCC[C@H]1c1cccnc1` [NICOTINE]: the figures for the EDmin in data set [9], in data set [10] and in data set [11] were 0.62 µM/kg, 6.2 µM/kg and 41 µM/kg, respectively. For the same compound, in data set [5], the Max stood at 100%.
In data set [1], `Cc1ncccc1OC[C@@H]1CCCN1` [POZANICLINE] came in with an EC50 of 150 µM. Also, the bioavailability in data set [2] was 61.5%. For the same compound, the EDmin in data set [9] was 0.62 µM/kg; in data set [10], greater than 62 µM/kg; in [11] it was 774 µM/kg. For the same compound, the results for the half-life in [3] and in [4] were 1.6 h and greater than 24 h, respectively. In data set [5], this compound had a Max of 8%. Besides, in [6], the Ki was greater than 10 µM. The EDmin entry in data set [12] was “inactive”.
